Measurements published in ChEMBL document CHEMBL1142545, “1,3-Dialkyl-8-(hetero)aryl-9-OH-9-deazaxanthines as potent A2B adenosine receptor antagonists: design, synthesis, structure-affinity and structure-selectivity relationships” (Bioorg Med Chem, 2008).
Converted amounts (≈) assume the structure as drawn.

Assays:
Adenosine receptor A2a [1] = molecular target: T1, Adenosine receptor A2a (Homo sapiens, UniProt P29274); experiment: Displacement of [3H]ZM241385 from human cloned adenosine A2A receptor expressed in human HeLa cells; type: cell-based
T1 sequence (P29274 whole entry): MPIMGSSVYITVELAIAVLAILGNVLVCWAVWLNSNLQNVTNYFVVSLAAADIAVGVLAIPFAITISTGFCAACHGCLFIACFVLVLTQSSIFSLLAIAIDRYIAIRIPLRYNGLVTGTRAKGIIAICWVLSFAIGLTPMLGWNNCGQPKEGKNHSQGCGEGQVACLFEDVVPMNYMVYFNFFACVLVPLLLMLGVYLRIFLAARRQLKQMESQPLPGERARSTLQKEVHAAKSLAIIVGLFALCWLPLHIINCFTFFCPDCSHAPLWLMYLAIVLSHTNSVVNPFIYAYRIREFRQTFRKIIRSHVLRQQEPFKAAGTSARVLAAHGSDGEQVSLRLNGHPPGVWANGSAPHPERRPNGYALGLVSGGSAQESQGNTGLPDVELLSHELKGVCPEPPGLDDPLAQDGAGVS

Adenosine receptor A2b [2] = molecular target: T2, Adenosine receptor A2b (Homo sapiens, UniProt P29275); experiment: Displacement of [3H]DPCPX from human cloned adenosine A2B receptor expressed in HEK293 cells; type: cell-based
T2 sequence (P29275 whole entry): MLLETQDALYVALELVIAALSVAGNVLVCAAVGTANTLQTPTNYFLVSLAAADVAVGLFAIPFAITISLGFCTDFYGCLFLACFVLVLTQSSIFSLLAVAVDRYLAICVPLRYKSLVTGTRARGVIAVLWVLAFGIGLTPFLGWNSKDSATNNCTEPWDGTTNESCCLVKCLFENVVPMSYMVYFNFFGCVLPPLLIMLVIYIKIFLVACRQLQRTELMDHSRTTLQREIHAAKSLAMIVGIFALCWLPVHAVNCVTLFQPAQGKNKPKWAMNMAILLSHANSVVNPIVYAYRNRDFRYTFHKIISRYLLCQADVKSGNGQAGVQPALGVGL

HeLa [3] = experiment: Selectivity index, ratio of Ki for human cloned adenosine A2A receptor expressed in human HeLa cells to Ki for human cloned adenosine A2B receptor expressed in HEK293 cells; type: cell-based
Summary of the method: (§1)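 SI is the ratio of Ki values. […] A1 in CHO cells: [3H]DPCPX 2 nM. A2A in HeLa cells: [3H]ZM241385 3 nM. A2B in HEK-293 cells: [3H]DPCPX 25 nM. A3 in HeLa cells: [3H]NECA 30 nM. Filtration and scintillation counting.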

Adenosine receptor A1 = molecular target: T3, Adenosine receptor A1 (Homo sapiens, UniProt P30542); experiment: Displacement of [3H]DPCPX from human cloned adenosine A1 receptor expressed in CHO cells; type: cell-based
T3 sequence (P30542 whole entry): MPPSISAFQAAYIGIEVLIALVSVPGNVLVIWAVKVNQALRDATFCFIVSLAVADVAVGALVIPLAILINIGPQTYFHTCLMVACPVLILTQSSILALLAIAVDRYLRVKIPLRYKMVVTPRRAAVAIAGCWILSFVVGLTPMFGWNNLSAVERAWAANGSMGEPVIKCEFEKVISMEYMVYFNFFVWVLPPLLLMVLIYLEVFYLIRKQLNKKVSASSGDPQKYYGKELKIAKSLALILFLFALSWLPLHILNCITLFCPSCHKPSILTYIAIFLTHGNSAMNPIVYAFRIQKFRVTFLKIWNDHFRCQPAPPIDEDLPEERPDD

Adenosine receptor A3 [4] = molecular target: T4, Adenosine receptor A3 (Homo sapiens, UniProt P0DMS8); experiment: Displacement of [3H]NECA from human cloned adenosine A3 receptor expressed in human HeLa cells at 1 uM; type: cell-based
T4 sequence (P0DMS8 whole entry): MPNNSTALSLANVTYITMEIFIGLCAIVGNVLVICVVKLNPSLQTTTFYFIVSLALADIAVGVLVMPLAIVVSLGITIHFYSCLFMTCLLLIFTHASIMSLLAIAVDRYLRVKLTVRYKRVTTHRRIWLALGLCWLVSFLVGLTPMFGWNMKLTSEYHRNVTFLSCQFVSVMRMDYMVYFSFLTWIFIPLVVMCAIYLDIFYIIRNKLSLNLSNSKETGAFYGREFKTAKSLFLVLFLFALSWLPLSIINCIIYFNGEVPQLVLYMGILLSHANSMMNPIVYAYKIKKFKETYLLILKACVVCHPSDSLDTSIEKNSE

Adenosine receptor A2a [5] = molecular target: T1, Adenosine receptor A2a; experiment: Displacement of [3H]ZM241385 from human cloned adenosine A2A receptor expressed in human HeLa cells at 1 uM; type: cell-based
Summary of the method: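 HeLa membranes (10 µg) in 50 mM Tris–HCl, 1 mM EDTA, 10 mM MgCl2, 2 U/mL adenosine deaminase, pH 7.4; 3 nM [3H]ZM241385, 25 °C; NECA for nonspecific binding; filtration with 4× ice-cold washes, scintillation counting; percent radioligand displacement at 1 µM.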

Adenosine receptor A3 [6] = molecular target: T4, Adenosine receptor A3; experiment: Displacement of [3H]NECA from human cloned adenosine A3 receptor expressed in human HeLa cells; type: cell-based
[7] = Methanol-water partition coefficient, log K by RP-HPLC; type: physicochemical
Summary of the method: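 Reverse-phase HPLC with water–methanol 40/60 (v/v) mobile phase at 1.0 ml/min; dead time from KI in methanol; retention times in minutes; log k from capacity factor taken as lipophilicity index.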

[8] = Solubility in 50 mM Tris/HCl buffer at pH 7.4 by turbidimetric method; type: physicochemical
Summary of the method: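 DMSO stock added stepwise (about 14 additions) to 50 mM Tris/HCl pH 7.4 at room temperature, final DMSO below 5%; precipitation detected as UV absorbance rise at 600–800 nm; solubility limit from bilinear fit of absorbance versus DMSO.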

HeLa [9] = experiment: Selectivity index, ratio of Ki for human cloned adenosine A3 receptor expressed in human HeLa cells to Ki for human cloned adenosine A2B receptor expressed in HEK293 cells; type: cell-based; summary of the method: as §1
Adenosine receptor A2b [10] = molecular target: T5, Adenosine receptor A2b (Rattus norvegicus, UniProt P29276); experiment: Antagonist activity at adenosine A2B receptor in Wistar-Kyoto rat distal colon; details: read-out: pA2 (converted)
T5 sequence (P29276 whole entry): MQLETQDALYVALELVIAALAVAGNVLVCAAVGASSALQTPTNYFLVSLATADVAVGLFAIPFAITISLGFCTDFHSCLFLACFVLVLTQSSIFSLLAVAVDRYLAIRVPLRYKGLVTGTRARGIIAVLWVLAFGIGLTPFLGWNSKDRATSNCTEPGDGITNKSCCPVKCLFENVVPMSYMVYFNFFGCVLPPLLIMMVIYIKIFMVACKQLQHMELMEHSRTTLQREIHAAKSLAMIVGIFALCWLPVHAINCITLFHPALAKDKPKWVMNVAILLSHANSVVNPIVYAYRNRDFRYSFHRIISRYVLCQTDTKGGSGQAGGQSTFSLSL

HEK293 = experiment: Selectivity index, ratio of Ki for human cloned adenosine A1 receptor expressed in CHO cells to Ki for human cloned adenosine A2B receptor expressed in HEK293 cells; type: cell-based; summary of the method: as §1
Adenosine receptor A2a [11] = molecular target: Adenosine receptor A2a (Rattus norvegicus, UniProt P30543); experiment: Antagonist activity at adenosine A2A receptor in Sprague-Dawley rat aorta assessed as inhibition of phenylephrine-induced contraction; type: functional, tissue-based; details: read-out: pA2 (converted)
Chain of Adenosine receptor A2a (Rattus norvegicus, UniProt P30543) (P30543 whole entry): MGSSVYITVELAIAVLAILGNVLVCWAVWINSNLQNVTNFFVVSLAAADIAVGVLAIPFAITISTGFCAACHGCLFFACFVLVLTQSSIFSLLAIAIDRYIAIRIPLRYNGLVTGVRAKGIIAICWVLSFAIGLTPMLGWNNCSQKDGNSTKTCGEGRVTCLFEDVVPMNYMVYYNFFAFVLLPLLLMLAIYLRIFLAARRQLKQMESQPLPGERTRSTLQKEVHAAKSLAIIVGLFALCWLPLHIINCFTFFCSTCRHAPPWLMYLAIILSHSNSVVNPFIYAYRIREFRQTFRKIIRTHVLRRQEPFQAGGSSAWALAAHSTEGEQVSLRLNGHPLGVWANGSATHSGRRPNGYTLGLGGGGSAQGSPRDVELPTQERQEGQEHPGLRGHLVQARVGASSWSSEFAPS
Summary of the method: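 Aorta from male Sprague-Dawley rats (200–250 g), cut into 4 mm rings in Krebs solution at 37 °C with carbogen, 2 g basal tension, stabilised 60 min. Rings were contracted with phenylephrine, then antagonist was incubated for 30 min before cumulative NECA relaxation curves. pA2 = log((EC50'/EC50) − 1) − log C, from NECA EC50 with and without antagonist.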

| Ki (Adenosine receptor A2a [1]) [nM] | Ki (Adenosine receptor A2b [2]) [nM] | Structure (SMILES) | Ratio Ki (HeLa [3]) | other results |
| --- | --- | --- | --- | --- |
| 398 | 589 | CCCn1c(=O)c2c(cc(-c3ccc(C)cc3)n2O)n(CCC)c1=O | 0.66 |  |
| 324 | 71 | CCCn1c(=O)c2[nH]c(-c3ccc(C(C)=O)cc3)c(O)c2n(CCC)c1=O | 4.6 |  |
|  | 676 | CCCn1c(=O)c2c(cc(-c3ccccc3)n2O)n(CCC)c1=O |  | Ki (Adenosine receptor A1): 25 nM; inhibition (Adenosine receptor A3 [4]): 30%; inhibition (Adenosine receptor A2a [5]): 32% |
| 50 | 54 | CCCn1c(=O)c2[nH]c(-c3ccccc3)c(O)c2n(CCC)c1=O | 0.93 | Ki (Adenosine receptor A1): 83 nM; Ki (Adenosine receptor A3 [6]): 182 nM |
| 408 | 35 | CCCn1c(=O)c2[nH]c(-c3ccco3)c(OS(=O)(=O)O)c2n(CCC)c1=O | 11.7 |  |
|  |  | CCCn1c(=O)c2[nH]c(-c3ccc(OCC(=O)N4CCN(Cc5ccccc5)CC4)cc3)cc2n(CCC)c1=O | 42 | log K [7]: 0.93; Ki (Adenosine receptor A1): 43 nM; solubility kinetic [8]: 2 µg/mL (≈ 3.68 µM); inhibition (Adenosine receptor A3 [4]): 5% |
| 692 | 68 | Cn1c(=O)c2[nH]c(-c3ccc(S(C)(=O)=O)cc3)c(O)c2n(C)c1=O | 10.2 |  |
| 199 | 490 | CCCn1c(=O)c2[nH]c(-c3ccc(OC)cc3)cc2n(CCC)c1=O | 0.41 | log K [7]: 0.71; solubility kinetic [8]: 28 µg/mL (≈ 82 µM) |
| 240 | 155 | CCCn1c(=O)c2c(cc(-c3ccc(N)cc3)n2O)n(CCC)c1=O | 1.5 |  |
| 646 | 229 | CCCn1c(=O)c2[nH]c(-c3ccccc3)cc2n(CCC)c1=O | 2.8 | Ki (Adenosine receptor A1): 34 nM; Ki (Adenosine receptor A3 [6]): 96 nM |
| 166 | 19 | CCCn1c(=O)c2[nH]c(-c3ccc(N)cc3)c(O)c2n(CCC)c1=O | 8.7 | log K [7]: 0.96; solubility kinetic [8]: 30 µg/mL (≈ 87.6 µM) |
| 631 | 479 | CCCn1c(=O)c2c(cc(-c3ccc(OC)cc3)n2O)n(CCC)c1=O | 1.3 |  |
| 48 | 44 | CCCn1c(=O)c2[nH]c(-c3ccc(O)cc3)cc2n(CCC)c1=O | 1.1 |  |
| 126 | 457 | Cc1ccc(-c2cc3c([nH]2)c(=O)n(C)c(=O)n3C)cc1 | 0.28 |  |
| 1470 | 288 | Cn1c(=O)c2[nH]c(-c3ccccc3)c(O)c2n(C)c1=O | 5.1 |  |
| 118 | 11 | CCCn1c(=O)c2[nH]c(-c3ccc(O)cc3)c(O)c2n(CCC)c1=O | 10.7 |  |

| Ki (Adenosine receptor A2a [1]) [nM] | Ki (Adenosine receptor A2b [2]) [nM] | Structure (SMILES) | Ratio Ki (HeLa [3]) | other results |
| --- | --- | --- | --- | --- |
| 933 | 338 | CCCn1c(=O)c2[nH]c(-c3ccc(C(=O)O)cc3)c(O)c2n(CCC)c1=O | 2.8 |  |
| 631 | 199 | CCCn1c(=O)c2[nH]c(-c3ccc(C)cc3)cc2n(CCC)c1=O | 3.2 | log K [7]: 0.97; solubility kinetic [8]: 6 µg/mL (≈ 18.4 µM) |
| 104 | 23 | CCCn1c(=O)c2[nH]c(-c3ccco3)c(O)c2n(CCC)c1=O | 4.5 |  |
|  | 2240 | Cc1ccc(-c2cc3c(c(=O)n(C)c(=O)n3C)n2O)cc1 |  | inhibition (Adenosine receptor A2a [5]): 8% |
| 102 | 115 | CCCn1c(=O)c2c(cc(-c3ccc(O)cc3)n2O)n(CCC)c1=O | 0.89 |  |
|  | 1660 | Cn1c(=O)c2c(cc(-c3ccccc3)n2O)n(C)c1=O |  | inhibition (Adenosine receptor A2a [5]): 12% |
| 148 | 24 | CCCn1c(=O)c2[nH]c(-c3ccc(OC)cc3)c(O)c2n(CCC)c1=O | 6.2 | log K [7]: 0.51; solubility kinetic [8]: 120 µg/mL (≈ 336 µM) |
| 162 | 8.9 | CCCn1c(=O)c2[nH]c(-c3ccc(N)cc3)cc2n(CCC)c1=O | 18.2 | log K [7]: 1.21; solubility kinetic [8]: 6 µg/mL (≈ 18.4 µM) |
|  |  | CCCn1c(=O)c2[nH]c(-c3ccc(OCC(=O)Nc4ccc(Br)cc4)cc3)cc2n(CCC)c1=O | 14 | Ki (Adenosine receptor A1): 21 nM; Ki (Adenosine receptor A3 [6]): 199 nM |
| 468 | 64 | CCCn1c(=O)c2[nH]c(-c3ccc(S(C)(=O)=O)cc3)c(O)c2n(C)c1=O | 7.3 | Ki (Adenosine receptor A1): 240 nM; inhibition (Adenosine receptor A3 [4]): 7% |
| 145 | 50 | CCCn1c(=O)c2[nH]c(-c3ccc([N+](=O)[O-])cc3)c(O)c2n(CCC)c1=O | 2.9 |  |
| 89 | 89 | CCCn1c(=O)c2[nH]c(-c3ccc(C)cc3)c(O)c2n(CCC)c1=O | 1 | log K [7]: 0.83; solubility kinetic [8]: 30 µg/mL (≈ 87.9 µM) |
| 479 | 182 | Cn1c(=O)c2[nH]c(-c3ccccc3)cc2n(C)c1=O | 2.6 |  |
| 2450 | 513 | Cc1ccc(-c2[nH]c3c(=O)n(C)c(=O)n(C)c3c2O)cc1 | 4.8 |  |
| 100 | 1 | CCCn1c(=O)c2[nH]c(-c3ccc(OCC(=O)Nc4ccc(Br)cc4)cc3)c(O)c2n(CCC)c1=O | 100 | Ratio Ki (HeLa [9]): 1290; Ki (Adenosine receptor A1): 79 nM; Kb (Adenosine receptor A2b [10]): 0.468 nM; Ratio Ki (HEK293): 79; Kb (Adenosine receptor A2a [11]): 224 nM; Ki (Adenosine receptor A3 [6]): 1290 nM |

| Structure (SMILES) | Ki (Adenosine receptor A2a [1]) [nM] | Ki (Adenosine receptor A2b [2]) [nM] | Ratio Ki (HeLa [3]) | other results |
| --- | --- | --- | --- | --- |
| CCCn1c(=O)c2[nH]c(-c3ccc(S(C)(=O)=O)cc3)c(O)c2n(CCC)c1=O | 28 | 6.5 | 4.3 | Ki (Adenosine receptor A1): 63 nM; Ki (Adenosine receptor A3 [6]): 295 nM |
